# Experimental data reported in PubChem BioAssay AID588777 (Broad Institute, 2011).
# The source made the active and inactive calls.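 Rule for the calls: active = compound whose fitted half-maximal concentration, rising or falling, is at most ten times its top tested dose; inconclusive = flat fit showing 30 to 70% decrease, or bad fit; inactive = the rest.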
# Target: Scavenger receptor class B member 1 (Mus musculus) (UniProt Q61009)
# Test: Alexa488-HDL binding change at mSR-BI cells – ldlA[mSR-BI] cells, powder samples, orthogonal assay for SR-BI HDL uptake inhibitor project, dose response (AID 588777)
# Conditions: Alexa488-HDL binding fluorescence, 3 h
# Summary of the method: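 Detection: bottom-read Alexa488 fluorescence; Material: ldlA[mSR-BI] cells expressing murine scavenger receptor SR-BI; Also added: Alexa488-labelled HDL at 10 µg/mL; Incubation: 3 h at 37 °C; Doses: compound dose series.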
# Sequence of Scavenger receptor class B member 1 (Mus musculus) (Q61009 whole entry, looked up): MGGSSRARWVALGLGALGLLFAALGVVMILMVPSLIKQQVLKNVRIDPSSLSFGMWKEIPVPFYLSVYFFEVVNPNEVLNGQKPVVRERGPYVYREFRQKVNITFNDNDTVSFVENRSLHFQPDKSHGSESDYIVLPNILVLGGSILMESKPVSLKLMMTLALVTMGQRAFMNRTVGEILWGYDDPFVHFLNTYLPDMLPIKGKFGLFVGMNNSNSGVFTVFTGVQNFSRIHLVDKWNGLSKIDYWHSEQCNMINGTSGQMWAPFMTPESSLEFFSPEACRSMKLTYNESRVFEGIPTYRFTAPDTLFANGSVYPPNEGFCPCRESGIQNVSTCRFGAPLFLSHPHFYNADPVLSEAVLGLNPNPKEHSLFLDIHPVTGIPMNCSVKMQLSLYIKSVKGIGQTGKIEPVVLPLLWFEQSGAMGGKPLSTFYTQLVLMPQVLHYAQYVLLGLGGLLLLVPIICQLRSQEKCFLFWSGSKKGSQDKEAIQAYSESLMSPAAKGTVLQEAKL
Structure (SMILES),AC50,other results
COc1cccc(-c2csc(N3CCN(C(=S)Nc4cccc(Cl)c4)CC3)n2)c1,12 µM,
O=C(Nc1cc(Cl)ccc1Cl)c1cc(Br)ccc1NS(=O)(=O)c1ccc(Cl)c([N+](=O)[O-])c1,4.23 µM,
C[C@H]1CN([C@@H](C)CO)C(=O)c2cccc(NC(=O)Nc3ccccc3)c2O[C@@H]1CN(C)Cc1ccc(Cl)c(Cl)c1,1.79 µM,
Nc1ccc(C(=O)Nc2ccc(-c3nc4ccc(NC(=O)c5ccc(N)cc5)cc4[nH]3)cc2)cc1,4.55 µM,
CC(C)NC(=O)Nc1cccc2c1O[C@H](CN(C)Cc1ccc(Cl)c(Cl)c1)[C@@H](C)CN([C@@H](C)CO)C2=O,9.96 µM,
C[C@H]1CN([C@@H](C)CO)C(=O)c2cccc(NC(=O)Nc3ccc(F)cc3)c2O[C@@H]1CN(C)Cc1ccc(Cl)c(Cl)c1,0.533 µM,
C[C@H](CO)N1C[C@H](C)[C@@H](CN(C)S(=O)(=O)c2ccc(F)cc2)Oc2ccc(NC(=O)Cc3cn(C)c4ccccc34)cc2C1=O,,"activity change, either direction (at 11 µM (top of the series)): inactive"
C[C@H]1CN([C@@H](C)CO)C(=O)c2cccc(NC(=O)Nc3ccccc3)c2O[C@@H]1CN(C)S(C)(=O)=O,,"activity change, either direction (at 35 µM (top of the series)): inactive"
CC(C)(C)NC(=O)N1CCN(c2ncccc2C(F)(F)F)CC1,7.61 µM,
CCC(=O)N1CCc2cc(-c3csc(NC(=O)c4ccco4)n3)ccc21,,"activity change, either direction (at 35 µM (top of the series)): inactive"
Cc1ccccc1NC(=O)NCC1CCN(c2ccc(S(=O)(=O)N3CCOCC3)cc2)CC1,3.98 µM,
Cc1ccc2oc(-c3cccc(NC(=O)c4cc(-n5cnnc5)ccc4Cl)c3)nc2c1,,"activity change, either direction (at 68 µM (top of the series)): inactive"
C[C@@H]1CN([C@H](C)CO)C(=O)c2cc(NC(=O)Cc3cn(C)c4ccccc34)ccc2O[C@H]1CN(C)S(=O)(=O)c1ccc(F)cc1,2.06 µM,
O=C(Nc1ccc(-c2nc3cc(NC(=O)c4ccccc4[N+](=O)[O-])ccc3o2)cc1)c1ccccc1[N+](=O)[O-],,"activity change, either direction (at 35 µM (top of the series)): inactive"
CC(C)OCCCNC(=O)c1ccc(C2SCC(=O)N2Cc2ccco2)cc1 (stereo not drawn),16.5 µM,
CC(OC(=O)c1cccc(NS(C)(=O)=O)c1)C(=O)Nc1ccc(N2CCOCC2)cc1 (stereo not drawn),4.47 µM,
O=C(Nc1ccc(-c2nc3ccc(NC(=O)c4ccc(Cl)cc4)cc3[nH]2)cc1)c1ccc(Cl)cc1,,"activity change, either direction (at 35 µM (top of the series)): inactive"
C[C@H]1CN([C@@H](C)CO)C(=O)c2cccc(NC(=O)Nc3ccccc3)c2O[C@@H]1CN(C)Cc1ccccc1,13.8 µM,
C[C@@H]1CN([C@@H](C)CO)C(=O)c2cc(NC(=O)Cc3cn(C)c4ccccc34)ccc2O[C@H]1CN(C)S(=O)(=O)c1ccc(F)cc1,10.2 µM,
O=C(Nc1cccc(NC(=O)c2cc([N+](=O)[O-])ccc2Cl)n1)c1cc([N+](=O)[O-])ccc1Cl,5.11 µM,

Structure (SMILES),AC50,other results
C[C@H]1CN([C@@H](C)CO)C(=O)c2cccc(NC(=O)Nc3ccccc3)c2O[C@@H]1CN(C)Cc1ccc(C(F)(F)F)cc1,19.4 µM,
Cc1ccc(-c2nnc(N3CCC(C)CC3)c3ccccc23)cc1C,5.54 µM,
COc1ccc(OC)c(CCNC(=O)c2ccc3c(c2)N(Cc2ccc(F)cc2)CCS3)c1,6.52 µM,
C[C@H]1CN([C@@H](C)CO)C(=O)c2cccc(NS(C)(=O)=O)c2O[C@@H]1CN(C)Cc1ccc(Cl)c(Cl)c1,,"activity change, either direction (at 35 µM (top of the series)): inactive"
COc1ccc(-c2nnn(CC(=O)N(C3CCCCC3)C(C)C(=O)NC3CCCC3)n2)cc1OC (stereo not drawn),0.422 µM,
O=C(Nc1cc(Cl)ccc1Cl)c1cc(Cl)ccc1NS(=O)(=O)c1ccc(Cl)c([N+](=O)[O-])c1,,"activity change, either direction (at 35 µM (top of the series)): inactive"
O=C(Nc1ccc(-c2nc3cc(NC(=O)c4ccccc4Cl)ccc3o2)cc1)c1ccccc1Cl,0.0819 µM,
C[C@H]1CN([C@@H](C)CO)C(=O)c2cc(NC(=O)Nc3ccccc3)ccc2O[C@@H]1CN(C)Cc1ccc(Cl)c(Cl)c1,,"activity change, either direction (at 35 µM (top of the series)): inactive"
CCOc1ccc(NC(=O)CN2CCN(CC(=O)Nc3cc(OC)cc(OC)c3)CC2)cc1,0.128 µM,
O=C(Nc1cc(C(F)(F)F)ccc1Cl)c1ccccc1NS(=O)(=O)c1ccc(Cl)cc1,,"activity change, either direction (at 35 µM (top of the series)): inactive"
O=C(Nc1ccc(Cl)cc1C(=O)c1ccc(Cl)cc1)c1cc(Br)ccc1NS(=O)(=O)c1ccc(Cl)cc1,21.7 µM,
C[C@H](CO)N1C[C@H](C)[C@H](CN(C)S(=O)(=O)c2ccc(F)cc2)Oc2ccc(NS(C)(=O)=O)cc2C1=O,21 µM,
CCn1c(COc2c(C)cccc2C)nnc1SCC(=O)N1CCN(c2ccccc2)CC1,5.89 µM,
C[C@@H]1CN([C@H](C)CO)C(=O)c2cc(NC(=O)Cc3cn(C)c4ccccc34)ccc2O[C@H]1CN(C)S(=O)(=O)c1ccc(Cl)cc1,0.168 µM,
COC(=O)c1cn(C(=O)c2cccc3ccccc23)c2ccccc12,23 µM,
CCOc1ccccc1/C=C/c1onc(C)c1S(=O)(=O)N1CCC(C(=O)NC(C)(C)C)CC1,11.3 µM,
CCOC(=O)N1CCC(NC(=O)c2ccc3c(c2)N(Cc2ccc(F)cc2)CCS3)CC1,2.4 µM,
Cc1cc(SC(C)C(=O)Nc2ncc(Cl)cc2Cl)nc2ccccc12 (stereo not drawn),6.84 µM,
O=C(Nc1ccc(-c2nc3cc(NC(=O)c4ccc(NC(=O)c5cccc6ccccc56)cc4)ccc3[nH]2)cc1)c1ccc(NC(=O)c2cccc3ccccc23)cc1,< 0.015 µM,
C[C@H]1CN([C@@H](C)CO)C(=O)c2cc(NC(=O)Cc3cn(C)c4ccccc34)ccc2O[C@H]1CN(C)S(=O)(=O)c1ccc(F)cc1,25.4 µM,

Structure (SMILES),AC50,other results
C[C@H](CO)N1C[C@H](C)[C@H](CN(C)S(=O)(=O)c2ccc(F)cc2)Oc2ccc(NC(=O)CCC(F)(F)F)cc2C1=O,,"activity change, either direction (at 35 µM (top of the series)): inactive"
C[C@@H]1CN([C@H](C)CO)C(=O)c2cc(NC(=O)Cc3cn(C)c4ccccc34)ccc2O[C@@H]1CN(C)S(=O)(=O)c1ccc(F)cc1,21.5 µM,
Cc1cc(C(=O)C(C)OC(=O)C2=NNC(=O)CC2)c(C)n1-c1ccc(OC(F)F)cc1 (stereo not drawn),7.45 µM,
C[C@@H]1CN([C@H](C)CO)C(=O)c2cc(NC(=O)Cc3cn(C)c4ccccc34)ccc2O[C@H]1CN(C)S(C)(=O)=O,25 µM,
Cc1cc(C)c2c(c1)NC(c1cc3c(cc1Br)OCO3)C1CC=CC21 (stereo not drawn),8.25 µM,
C[C@@H]1CN([C@H](C)CO)C(=O)c2cc(NC(=O)Cc3cn(C)c4ccccc34)ccc2O[C@H]1CN(C)C(=O)Nc1ccc(F)cc1,1.93 µM,
O=C(Nc1ccc(-c2nc3ccc(NC(=O)c4ccccc4[N+](=O)[O-])cc3[nH]2)cc1)c1ccccc1[N+](=O)[O-],0.0549 µM,
O=C(Nc1ccccc1)c1ccccc1NS(=O)(=O)c1ccc(Cl)cc1,,"activity change, either direction (at 35 µM (top of the series)): inactive"
Cc1cc(C)n(CC(=O)NC2CCCc3c2cnn3-c2ccc(C)c(C)c2)n1 (stereo not drawn),0.0494 µM,
COc1ccc([C@H]2CC(=O)C=C(c3cccc4c3sc3ccccc34)C2)cc1OC,2.28 µM,
CCc1sc(N2C(=O)C3C4CCC(C4=C(C)C)C3C2=O)nc1-c1ccccc1 (stereo not drawn),0.441 µM,
CCc1cc2cc3c(cc2nc1SCC(=O)OC(C)C)OCO3,1.48 µM,
C[C@H](CO)N1C[C@H](C)[C@H](CN(C)S(=O)(=O)c2ccc(F)cc2)Oc2ccc(NC(=O)Cc3cn(C)c4ccccc34)cc2C1=O,30.9 µM,
C[C@@H]1CN([C@H](C)CO)C(=O)c2cc(NC(=O)Cc3cn(C)c4ccccc34)ccc2O[C@H]1CN(C)S(=O)(=O)c1ccccc1,8.36 µM,
C[C@@H]1CN([C@@H](C)CO)C(=O)c2cc(NC(=O)Cc3cn(C)c4ccccc34)ccc2O[C@@H]1CN(C)S(=O)(=O)c1ccc(F)cc1,22.8 µM,
N#Cc1sc2nc(C3CC3)cc(-c3ccc(Cl)cc3)c2c1N,20.1 µM,
CCOC(=O)Nc1cccc(NC(=O)c2cc(OC)cc(OC)c2)c1,2.27 µM,
O=C(Nc1ccc(-c2nc3ccc(NC(=O)c4ccccc4)cc3[nH]2)cc1)c1ccccc1,0.328 µM,
